Assay results: ChEMBL document CHEMBL1130352, “3-[[(4-Aryl-1-piperazinyl)alkyl]cyclohexyl]-1H-indoles as dopamine D2 partial agonists and autoreceptor agonists” (J Med Chem, 1997)
pKi: −log10 of the molar value. Calls of active or inactive are those of the source. No cut-off for these calls is given here.

Legend:
D(2) dopamine receptor [1] = target: T1, D(2) dopamine receptor (Rattus norvegicus, UniProt P61169); assay: In vitro binding affinity for dopamine receptor D2 on rat striatal membranes by [3H]spiperone displacement.; set-up: species or system Striatum, Membrane
T1 sequence (P61169 whole entry): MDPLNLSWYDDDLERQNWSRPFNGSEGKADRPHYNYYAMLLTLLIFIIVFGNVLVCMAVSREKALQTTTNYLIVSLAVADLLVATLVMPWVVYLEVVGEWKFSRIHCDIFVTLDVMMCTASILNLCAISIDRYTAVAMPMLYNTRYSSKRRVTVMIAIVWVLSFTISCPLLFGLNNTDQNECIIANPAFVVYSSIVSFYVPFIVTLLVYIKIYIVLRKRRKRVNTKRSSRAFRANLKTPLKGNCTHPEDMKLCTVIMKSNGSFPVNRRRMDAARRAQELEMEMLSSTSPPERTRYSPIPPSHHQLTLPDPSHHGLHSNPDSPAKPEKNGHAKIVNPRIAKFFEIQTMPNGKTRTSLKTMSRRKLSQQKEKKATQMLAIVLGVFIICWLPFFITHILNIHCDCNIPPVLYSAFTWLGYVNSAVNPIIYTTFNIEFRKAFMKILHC
Outline: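 Displacement of [3H]spiperone (0.2 nM final) from rat striatal membranes; nonspecific binding defined with 1 μM (+)-butaclamol. IC50 determined, reported as Ki.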

Rattus norvegicus [2] = species on record: Rattus norvegicus; assay: Inhibition of spontaneous locomotor activity after peroral injection into rat; format: functional
Outline: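 Rats dosed orally before a 30 min test in darkened cylindrical photobeam chambers. Percent inhibition of activity relative to vehicle-treated rats; ED50 with 95% confidence range from three to six doses, 6–18 animals per dose.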

Mus musculus [3] = assay: In vivo inhibition of locomotor activity in mice following i.p. administration.; format: functional; settings: ip
Outline: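 Mice dosed ip, then immediately tested for 1 h in darkened cylindrical photobeam chambers. Activity expressed as percent inhibition versus vehicle-treated mice. ED50 with 95% confidence range from three to six doses, 6–18 animals per dose.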

Rattus norvegicus [4] = assay: Percent reversal of DOPA levels in the striatum of gamma-butyrolactone-treated rats at 10 mg/kg by intraperitoneal route; format: functional
Outline: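 Male Long Evans rats received 10 mg/kg ip 1 h before sacrifice, with GBL (750 mg/kg ip) and NSD 1015 (100 mg/kg ip) 30 min before sacrifice. Striatal DOPA was quantified by HPLC-electrochemical detection and expressed as percent reversal between GBL + NSD 1015 (0%) and vehicle + NSD 1015 (100%) controls; n = 4-5 rats.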

Rattus norvegicus [5] = assay: Percent reversal of DOPA synthesis in the striatum of gamma-butyrolactone-treated rats at 10 mg/kg by intraperitoneal route; Increase; format: functional, organism-based; set-up: dose 10 mg/kg
Outline: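 Male Long Evans rats given compound ip 1 h before sacrifice; GBL (750 mg/kg ip) plus NSD 1015 (100 mg/kg ip) 30 min before sacrifice. Striatal DOPA measured by HPLC with electrochemical detection. Result given as percent reversal between the GBL + NSD 1015 control (0%) and the vehicle + NSD 1015 control (100%); n = 4–5 animals.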

Rattus norvegicus [6] = assay: Inhibition of spontaneous locomotor activity after intraperitoneal injection into rat at 3 mg/kg; format: functional; settings: ip
Rattus norvegicus [7] = assay: Inhibition of spontaneous locomotor activity after intraperitoneal injection into rat at 30 mg/kg; format: functional; settings: ip
Rattus norvegicus [8] = species on record: Rattus norvegicus; assay: Inhibition of spontaneous locomotor activity after peroral injection into rat; Stimulation of locomotory activity; format: functional, organism-based
Mus musculus [9] = assay: Inhibition of apomorphine-induced climbing in mice after intraperitoneal injection; format: functional; settings: ip
Outline: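 Mice received apomorphine 1 mg/kg sc and returned to cages. Test compound or vehicle given ip 5 min later, and climbing scored 10 min after that; ED50 in mg/kg ip.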

Rattus norvegicus [10] = assay: Stereotypy in rats (intraperitoneal); format: functional; settings: ip
Outline: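 A trained observer rated rats for repetitive sniffing, licking and gnawing, 30 s per rat; a behaviour counted only if continuously present for at least 15 s. Rats observed 1 h after the test compound, then given the D1 agonist SKF 38393 and observed for another hour.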

D(2) dopamine receptor [11] = target: T1, D(2) dopamine receptor; assay: Binding affinity was determined in vitro on rat striatum using [3H]N-propylnorapomorphine against Dopamine receptor D2; format: tissue-based
Outline: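 Rat striatal membranes; [3H]-NPA agonist radioligand at 0.35 nM final, labelling high-affinity state D2 sites; nonspecific binding defined with 2 μM (+)-butaclamol. IC50 determined by displacement, reported as Ki (nM).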

Rattus norvegicus [12] = assay: Decrease of rat striatal dopamine overflow after intraperitoneal injection of 10 mg/kg measured via in vivo microdialysis; format: functional; set-up: scale not given: the % may be the effect or the level left
Outline: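 Adult male Sprague-Dawley rats (200-250 g) under urethane in a stereotaxic frame, with a 4 mm probe in striatum perfused with artificial CSF at 2 μL/min. Dialysate collected every 20 min and assayed for catecholamines by HPLC-electrochemical detection, after 10 mg/kg ip; n = 4.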

D(3) dopamine receptor = D(3) dopamine receptor (Homo sapiens, UniProt P35462); assay: In vitro binding affinity towards human recombinant Dopamine receptor D3 receptor expressed in CHO-K1 cells was determined using [3H]spiperone as radioligand
D(3) dopamine receptor, sequence (P35462 whole entry): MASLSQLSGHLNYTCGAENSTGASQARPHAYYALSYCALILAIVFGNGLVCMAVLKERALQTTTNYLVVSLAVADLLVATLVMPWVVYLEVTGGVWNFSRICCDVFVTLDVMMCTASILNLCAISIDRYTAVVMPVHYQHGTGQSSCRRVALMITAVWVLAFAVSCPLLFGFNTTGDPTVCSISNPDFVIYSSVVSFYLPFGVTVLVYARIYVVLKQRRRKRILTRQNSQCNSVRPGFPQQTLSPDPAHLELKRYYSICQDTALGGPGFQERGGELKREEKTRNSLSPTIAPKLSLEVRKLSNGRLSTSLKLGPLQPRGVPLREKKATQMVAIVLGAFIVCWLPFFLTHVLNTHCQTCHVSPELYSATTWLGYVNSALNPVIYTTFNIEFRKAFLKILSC

[13] = Decrease in squirrel monkey striatal dopamine overflow measured via in vivo microdialysis after administering a dose of 3 mg/kg intraperitoneally; format: functional; set-up: scale not given: the % may be the effect or the level left; settings: route intraperitoneal
[14] = Inhibition of sidman avoidance in squirrel monkey after peroral administration; format: functional; settings: po
Outline: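 Squirrel monkeys dosed orally; conditioned (Sidman) avoidance recorded for 6 h. Effect expressed as percent avoidance responding relative to control performance over the 4 h of peak effect; ED50 in mg/kg po.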

Rattus norvegicus [15] = species on record: Rattus norvegicus; assay: Compound was evaluated for ability to reverse gamma-butyrolactone (GBL)-induced sunthesis of DOPA in rat corpus striatum; format: functional
Outline: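 Male Long Evans rats dosed 1 h before sacrifice; GBL 750 mg/kg ip plus NSD 1015 100 mg/kg ip given 30 min before sacrifice. Striatal DOPA measured by HPLC with electrochemical detection. ED50 read graphically as the dose giving 50% reversal of the GBL-induced rise in DOPA accumulation; 0% = GBL + NSD 1015, 100% = vehicle + NSD 1015.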

D(4) dopamine receptor = target: T2, D(4) dopamine receptor (Homo sapiens, UniProt P21917); assay: In vitro binding affinity towards human recombinant Dopamine receptor D4 expressed in CHO-K1 cells was determined using [3H]spiperone as radioligand; format: cell-based
T2 sequence (P21917 whole entry): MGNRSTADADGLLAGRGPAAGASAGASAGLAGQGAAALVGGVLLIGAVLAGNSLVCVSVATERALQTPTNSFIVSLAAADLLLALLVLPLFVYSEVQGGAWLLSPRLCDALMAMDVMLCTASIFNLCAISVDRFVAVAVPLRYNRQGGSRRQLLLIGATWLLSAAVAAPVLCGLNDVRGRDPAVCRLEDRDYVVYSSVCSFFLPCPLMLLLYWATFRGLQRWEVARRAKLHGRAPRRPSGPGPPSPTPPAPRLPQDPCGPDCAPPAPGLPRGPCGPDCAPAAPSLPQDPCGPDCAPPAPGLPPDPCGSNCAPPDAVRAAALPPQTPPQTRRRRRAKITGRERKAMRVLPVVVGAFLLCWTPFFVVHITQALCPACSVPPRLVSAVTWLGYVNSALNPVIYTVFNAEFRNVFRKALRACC
Outline: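 CHO K1 cells stably transfected with human recombinant DA D4.2 receptor subtype; membranes incubated with [3H]spiperone (0.2 nM final); Ki values determined.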

Rattus norvegicus [16] = assay: Decrease in dopamine neuronal firing rate in rats after intraperitoneal injection of 2.5 mg/kg; format: functional; set-up: scale not given: the % may be the effect or the level left

pKi (D(2) dopamine receptor [1])	SMILES	ED50 (Rattus norvegicus [2]) [mg/kg]	ED50 (Mus musculus [3]) [mg/kg]	Reversal (Rattus norvegicus [4]) [%]	also measured
7.54	COc1ccc2[nH]cc([C@H]3CC[C@H](CCN4CCN(c5ccccn5)CC4)CC3)c2c1	> 30	2.2	88	–
8.07	Oc1ccc2[nH]cc([C@H]3CC[C@H](CCN4CCN(c5ccccn5)CC4)CC3)c2c1	> 30	0.6	25	–
7.07	c1ccc(N2CCN(C[C@H]3CC[C@H](c4c[nH]c5ccccc54)CC3)CC2)nc1	8.8	2.3	81	–
6.86	c1ccc(N2CCN(CC[C@H]3CC[C@@H](c4c[nH]c5ccccc54)CC3)CC2)nc1	12.2	4.7	60	–
6.79	c1cnc(N2CCN(CC[C@H]3CC[C@H](c4c[nH]c5ccccc54)CC3)CC2)nc1	18.6	3.3	34	–
6.91	c1ccc(N2CCN(C[C@H]3CC[C@@H](c4c[nH]c5ccccc54)CC3)CC2)nc1	–	1.2	–	inhibition in vivo at 3 mg/kg (Rattus norvegicus [6]): 57%; inhibition in vivo at 30 mg/kg (Rattus norvegicus [7]): 1.8%
6.91	c1ccc(N2CCN(CC[C@H]3CC[C@H](c4c[nH]c5ccccc54)CC3)CC2)cc1	–	13.9	–	Reversal (Rattus norvegicus [5]): inactive
6.96	Fc1ccc2[nH]cc([C@H]3CC[C@H](CCN4CCN(c5ccccn5)CC4)CC3)c2c1	–	9	100	ED50 (Rattus norvegicus [8]): Stimulant
7.08	Cn1cc([C@H]2CC[C@H](CCN3CCN(c4ccccn4)CC3)CC2)c2ccccc21	–	> 30	–	–
6.19	Fc1ccc(N2CCN(CC[C@H]3CC[C@H](c4c[nH]c5ccccc54)CC3)CC2)cc1	–	> 30	–	–

The remaining lines, values behind:

SMILES	pKi (D(2) dopamine receptor [1])	ED50 (Rattus norvegicus [2]) [mg/kg]	ED50 (Mus musculus [3]) [mg/kg]	Reversal (Rattus norvegicus [4]) [%]	also measured
C1=C(c2c[nH]c3ccccc23)CCC(CCN2CCN(c3ccccn3)CC2)C1 (centres undefined)	6.57	–	–	–	–
C1=C(c2ccccc2)CCN(CC[C@H]2CC[C@@H](c3c[nH]c4ccccc43)CC2)C1	7.55	–	10.5	5	–
C1=C(c2ccccc2)CC[C@H](CCN2CCN(c3ccccn3)CC2)C1	6.39	–	–	–	–
Oc1ccc2[nH]cc(CCCCN3CC=C(c4ccccc4)CC3)c2c1 [ROXINDOLE]	7.85	47.6	0.25	70	–
C1=C(c2ccccc2)CCN(CC[C@H]2CC[C@H](c3c[nH]c4ccccc43)CC2)C1	8.06	> 30	7.2	–	Reversal (Rattus norvegicus [5]): inactive
c1ccc(N2CCN([C@H]3CC[C@@H](c4c[nH]c5ccccc54)CC3)CC2)nc1	–	–	> 30	–	–
C1=C(c2cccs2)CCN(CC[C@H]2CC[C@H](c3c[nH]c4ccccc43)CC2)C1	6.20	–	11.6	–	–
c1ccc(N2CCN([C@H]3CC[C@H](c4c[nH]c5ccccc54)CC3)CC2)nc1	6.34	13.7	1.2	38	–
c1ccc(N2CCN(CC[C@H]3CC[C@H](c4c[nH]c5ccccc54)CC3)CC2)nc1	7.30	4.8	1.4	44	ED50 (Mus musculus [9]): > 30 mg/kg; ED50 (Rattus norvegicus [10]): > 24 mg/kg; pKi (D(2) dopamine receptor [11]): 8.59; Activity (Rattus norvegicus [12]): 33%; pKi (D(3) dopamine receptor): 7.54; Activity [13]: 38%; ED50 [14]: 1 mg/kg; ED50 (Rattus norvegicus [15]): 6.6 mg/kg; pKi (D(4) dopamine receptor): 7.14; Activity (Rattus norvegicus [16]): 100%
